Consider 15 compounds from paper PMC5892705 (Science signaling, 2017).

Where two headings read alike, the source gives them in different places.

One data set addresses rat V2R. The following applies: read-out: Ki at rat V2R; ref Chini et al.([38]); cited from earlier work.
Another data set deals with human V1aR. Particulars: read-out: Ki at human V1aR, cited from earlier work.
Data set [1] deals with OT, V1a, V1b, V2 receptors. The following applies: cited from earlier work.
For data set [2], the system named is OT, V1a, V1b, V2 receptors. Particulars: cited from earlier work. This is another data set of the same source.
A further data set deals with T1, human OTR (Homo sapiens, UniProt P30559).
T1 sequence (P30559 1-389): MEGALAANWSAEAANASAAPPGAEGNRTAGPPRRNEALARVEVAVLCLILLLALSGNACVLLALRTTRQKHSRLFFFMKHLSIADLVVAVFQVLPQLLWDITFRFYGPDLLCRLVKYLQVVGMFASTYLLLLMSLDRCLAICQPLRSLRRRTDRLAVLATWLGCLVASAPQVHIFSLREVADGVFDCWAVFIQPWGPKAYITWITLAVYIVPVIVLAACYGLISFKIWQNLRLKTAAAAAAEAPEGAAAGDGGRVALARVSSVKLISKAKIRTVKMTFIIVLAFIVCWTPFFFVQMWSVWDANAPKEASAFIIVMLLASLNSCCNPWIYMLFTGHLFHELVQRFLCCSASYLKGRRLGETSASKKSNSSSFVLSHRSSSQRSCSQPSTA
The following applies: read-out: Ki at human OTR; ref Chini et al.([38]); cited from earlier work.

The next data set concerns the target mouse V2R. Particulars: read-out: Ki at mouse V2R; ref Chini et al.([38]); cited from earlier work.
Another data set has as its target human V2R. The following applies: read-out: Ki at human V2R; ref Chini et al.([38]); cited from earlier work.
Another data set has as its target human V1bR. The following applies: read-out: Ki at human V1bR; ref Chini et al.([38]); cited from earlier work.
The test system of data set [3] is OT, V1a, V1b, V2 receptors. The following applies: cited from earlier work. This is another data set of the same source.
Another data set addresses rat OTR. Particulars: read-out: Ki at rat OTR; ref Chini et al.([38]); cited from earlier work.
A further data set concerns the target rat V1aR. The following applies: read-out: Ki at rat V1aR; ref Chini et al.([38]); cited from earlier work.
Data set [4] is described as follows: Human serum stability assay. The format is in vitro ADME. An outline of the steps:
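Peptides were spiked into human serum. Aliquots were withdrawn at 1, 2, 3, 4, 12, 24 and 48 h and analysed by RP-HPLC and LCMS.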

For a further data set, the target named is rat V1bR. Particulars: read-out: Ki at rat V1bR; ref Chini et al.([38]); cited from earlier work.
Where [5] appears, read: rat, ref [37], [38], [41], [48], [49], [63], [96]–[99].
Where [6] appears, read: human, ref [37], [38], [41], [48], [49], [63], [96]–[99].
[7] abbreviates: mouse, ref [37], [38], [41], [48], [49], [63], [96]–[99].

The term Ki denotes the dissociation constant of the complex between target and ligand, obtained from inhibition or displacement. Broadly, the half-life is the time needed for the level to fall by half in the phase considered.

With dDAVP, the Ki on rat V2R was 0.3 nM.

In the case of `COc1ccc(S(=O)(=O)N2c3ccc(Cl)cc3[C@](O)(c3ccccc3Cl)[C@@H]2C(=O)N2CCC[C@H]2C(N)=O)cc1OC` [SR49059], on human V1aR (ref Chini et al.([38])), the Ki was 0.9 nM.

Turning to [Hmp1,Phe2,Ile3,Hgn4,Dab8]-VP [F-180], the Selectivity entry is listed as “unselective” in [1] (setting [5]) and “V1a preference” in data set [2] (setting [6]). Also, on human V1aR (ref Chini et al.([38])), the Ki is 11.7 nM.

Consider `CCN(Cc1cccnc1)C(=O)c1ccc(Cl)c(C2(C)C(=O)N(Cc3ccc(OC)cc3OC)c3ccc(Cl)cc32)c1` (stereo not shown) [SSR126768], for which the Ki on human OTR is 0.9 nM.

On to `CCOc1ccc2c(c1)C1(CCC(OCCN3CCOCC3)CC1)C(=O)N2S(=O)(=O)c1ccc(C(=O)NC(C)(C)C)cc1OC` (stereo not shown) [SR121463], for which the Ki on rat V2R is 1.5 nM; at mouse V2R it was 11.2 nM; at human V2R, 4.1 nM.

d[Cha4]-AVP: the Selectivity entry in [1] (setting [5]) was “unselective”; in data set [2] (setting [6]) it was “V1b selective”. In addition, the Ki on human V1bR is 1.2 nM.

Regarding `N=C(N)NCCC[C@H](NC(=O)[C@@H]1CCCN1C(=O)[C@@H]1CSSC[C@H](N)C(=O)N[C@@H](Cc2ccc(O)cc2)C(=O)N[C@@H](Cc2ccccc2)C(=O)N[C@@H](CCC(N)=O)C(=O)N[C@@H](CC(N)=O)C(=O)N1)C(=O)NCC(N)=O` [AVP, arginine-vasopressin], the Selectivity entry in data set [1], in [2] and in [3] was “unselective” in each case.

Take Atosiban: the Selectivity result in data set [1] (setting [5]) is recorded as “unselective”; in data set [2] (setting [6]), “V1a preference”; in data set [3] (setting [7]), “OT selective”.

For “[Phe2,Ile3,Hgn4,Orn(iPr)8]-VP [FE 202158]”, the Ki on human V1aR (selective agonist, ref [100], [101]) is 4.4 nM.

With [Thr4,Gly7]-OT [T4G7-OT], on rat OTR, the Ki was 1 nM. For the same compound, the Selectivity result in data set [1] (setting [5]) is on record as “OT selective”; in data set [2] (setting [6]), “OT preference”; in [3] (setting [7]), “OT selective”.

For `COc1ccc(S(=O)(=O)N2c3ccc(Cl)cc3[C@](O)(c3ccccc3Cl)[C@@H]2C(=O)N2CCC[C@H]2C(N)=O)cc1OC` [SR49049], the inhibitory constant (Ki) at rat V1aR is 2.2 nM.

For the compound `CC[C@H](C)[C@@H]1NC(=O)[C@H](Cc2ccc(O)cc2)NC(=O)[C@@H](N)CSSC[C@@H](C(=O)N2CCC[C@H]2C(=O)N[C@@H](CC(C)C)C(=O)NCC(N)=O)NC(=O)[C@H](CC(N)=O)NC(=O)[C@H](CCC(N)=O)NC1=O` [OT, Oxytocin], the half-life in [4] is 12 h.

With d(CH2)5[Tyr(Me)2]-AVP, at rat V1aR, the Ki is 0.7 nM.

Take d(CH2)5[D-Ile2,Ile4,Tyr9]-AVP: on human V1aR (ref Chini et al.([38])), the Ki is 3.7 nM.

In the case of d[Leu4, Lys8]-VP, at rat V1bR, the inhibition constant (Ki) was 1.2 nM.
